From ChEMBL document CHEMBL1143670, “An adamantyl-substituted retinoid-derived molecule that inhibits cancer cell growth and angiogenesis by inducing apoptosis and binds to small heterodimer partner nuclear receptor: effects of modifying its carboxylate group on apoptosis, proliferation, and protein-tyrosine phosphatase activity” (J Med Chem, 2007)
The source made the active and inactive calls. No cut-off for these calls is given here.

Tests used:
[1] = target: T1, Nuclear receptor subfamily 0 group B member 2 (Homo sapiens) (UniProt Q15466); experiment: Displacement of [5,5'-3H2]AHPN from recombinant human GST-SHP partner nuclear orphan receptor at 50 uM
T1 sequence (whole entry): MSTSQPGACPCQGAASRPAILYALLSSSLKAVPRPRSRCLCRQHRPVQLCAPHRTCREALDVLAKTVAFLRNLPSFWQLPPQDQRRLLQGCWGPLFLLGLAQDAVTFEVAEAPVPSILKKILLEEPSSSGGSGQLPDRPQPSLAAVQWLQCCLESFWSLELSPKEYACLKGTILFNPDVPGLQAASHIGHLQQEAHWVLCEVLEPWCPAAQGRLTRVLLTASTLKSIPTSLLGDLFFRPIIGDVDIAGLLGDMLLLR
Summary of the method: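 GST–human SHP fusion (150–500 ng) on glutathione-Sepharose beads preincubated on ice 45 min with unlabeled compound (50 µM final) in 0.4 mL binding buffer. [5,5′-3H2]AHPN (5 nM final) then added for 2 h at 4 °C. Beads washed, counted by scintillation directly or after elution with 50 mM NaHCO3/1% SDS.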

KG-1 [2] = experiment: Induction of apoptosis in retinoid-resistant KG1 cells at 1 uM after 48 hrs; type: functional, Homo sapiens
Summary of the method: (§1)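 Apoptotic cells scored by acridine orange staining. KG-1, HL-60R or MDA-MB-231 cells seeded in medium with 5% FBS, incubated overnight, then exposed to compound in Me2SO (0.1% final) for the stated time.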

KG-1 [3] = experiment: Induction of apoptosis in retinoid-resistant KG1 cells at 5 uM after 48 hrs; type: functional, Homo sapiens; summary of the method: as §1
[4] = Growth inhibition of retinoid-resistant H292 cells at 1 uM relative to control; type: functional; conditions: Homo sapiens, NCI-H292
Summary of the method: (§2)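 Cells seeded at 2 × 10^3 per well for H292 and DU-145 (RPMI-1640, 10% FBS) or 4 × 10^3 for MDA-MB-231 (DMEM, 10% FBS), 37 °C, 6% CO2. After 24 h attachment, treated 72 h with compound in Me2SO (0.1% final); media and compound renewed at 48 h. Viable cells by MTS reduction; triplicates per concentration.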

MDA-MB-231 [5] = experiment: Growth inhibition of retinoid-resistant MDA-MB-231 cells at 1 uM relative to control; type: functional; conditions: Homo sapiens; summary of the method: as §2
DU-145 [6] = experiment: Growth inhibition of retinoid-resistant DU145 cells at 1 uM relative to control; type: functional; conditions: Homo sapiens; summary of the method: as §2
HMVE [7] = experiment: Inhibition of HMVE cell migration through Matrigel after 5 hrs; type: functional, cell-based; conditions: Homo sapiens
Summary of the method: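 Transwell inserts (8 µm pores) with undersides coated with Matrigel (30 µg/mL), blocked with 1% BSA. HMVE cells from 80% confluent cultures, released enzyme-free, were placed in inserts with compound (0.05–500 nM) or Me2SO (0.01% final). After 5 h at 37 °C, cells on underside fixed, stained with Diff-Quick and counted in three high-power fields per well; mean ± SD of three replicates.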

HMVE [8] = experiment: Induction of apoptosis in HMVE cells assessed as increase in oligonucleosome levels after 20 hrs by ELISA; type: functional, cell-based; conditions: Homo sapiens
Summary of the method: (§3)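 HMVE cells (6 × 10^4 per well) seeded in EGM-MV, incubated 6 h at 37 °C. Then treated 20 h with compound (10–500 nM), 1.0 µM doxorubicin or Me2SO (0.5% final). Cytoplasmic histone-associated DNA fragments in lysate supernatant measured by Cell Death Detection ELISA; triplicates.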

MDA-MB-231 [9] = experiment: Induction of apoptosis in MDA-MB-231 cells at 1 uM after 96 hrs; type: functional, Homo sapiens; summary of the method: as §1
[10] = Growth inhibition of retinoid-resistant H292 cells after 72 hrs; type: functional, cell-based; conditions: Homo sapiens, NCI-H292, 72 h; summary of the method: as §2
MDA-MB-231 [11] = experiment: Growth inhibition of retinoid-resistant MDA-MB-231 cells after 72 hrs; type: functional, cell-based; conditions: Homo sapiens, MDA-MB-231, 72 h; summary of the method: as §2
HMVE [12] = experiment: Inhibition of HMVE cell tubule formation in Matrigel after 18 hrs; type: functional, cell-based; conditions: Homo sapiens
Summary of the method: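 Trypsinized HMVE cells (5 × 10^4 per well in EGM-MV) plated on gelled Matrigel, held 1 h at 37 °C, then exposed 18 h at 37 °C to 0.25 or 1.0 µM compound or Me2SO (0.05% final). Total tube length measured from phase-contrast images, four random fields per well, three replicates.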

[13] = Growth inhibition of primary HMVE cells after 72 hrs; type: functional, cell-based; conditions: Homo sapiens
Summary of the method: (§4)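 Primary HMVE cells, 1 × 10^4 per well in EGM-MV medium, incubated 1 h at 37 °C. Compound in Me2SO added, or Me2SO alone (0.5% final). After 72 h at 37 °C, cells detached with trypsin/EDTA and counted by hemocytometer; three replicates.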

KG-1 [14] = experiment: Inhibition of cell proliferation in retinoid-resistant KG1 cells at 1 uM after 48 hrs relative to control; type: functional; conditions: Homo sapiens, KG-1, 48 h
Summary of the method: (§5)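 KG-1 cells grown in RPMI-1640 with 5% heat-inactivated FBS and gentamycin, seeded in 3 mL medium plus 5% FBS, incubated overnight. Compound then added in Me2SO (0.1% final), cells incubated for the stated time, harvested and counted by hemocytometer.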

DU-145 [15] = experiment: Growth inhibition of retinoid-resistant DU145 cells after 72 hrs; type: functional, cell-based; conditions: Homo sapiens, DU-145, 72 h; summary of the method: as §2
[16] = Antiproliferative activity against HMVE cells; type: functional, cell-based; conditions: Homo sapiens
[17] = Induction of apoptosis in HMVE cells at 0.5 uM after 20 hrs relative to adriamycin; type: functional, Homo sapiens; summary of the method: as §3
KG-1 [18] = experiment: Inhibition of cell proliferation in retinoid-resistant KG1 cells after 48 hrs; type: functional, cell-based; conditions: Homo sapiens, KG-1, 48 h; summary of the method: as §5
KG-1 [19] = experiment: Growth inhibition of retinoid-resistant KG1 cells at 5 uM after 48 hrs; type: functional; conditions: Homo sapiens, KG-1, 48 h; summary of the method: as §5
[20] = Inhibition of HMVE cell proliferation at 0.5 uM relative to control; type: functional; conditions: Homo sapiens
[21] = target: T2, Tyrosine-protein phosphatase non-receptor type 11 (Homo sapiens, UniProt Q06124); experiment: Inhibition of SHP2 PTP by fluorescence spectroscopy
T2 sequence (Q06124 whole entry): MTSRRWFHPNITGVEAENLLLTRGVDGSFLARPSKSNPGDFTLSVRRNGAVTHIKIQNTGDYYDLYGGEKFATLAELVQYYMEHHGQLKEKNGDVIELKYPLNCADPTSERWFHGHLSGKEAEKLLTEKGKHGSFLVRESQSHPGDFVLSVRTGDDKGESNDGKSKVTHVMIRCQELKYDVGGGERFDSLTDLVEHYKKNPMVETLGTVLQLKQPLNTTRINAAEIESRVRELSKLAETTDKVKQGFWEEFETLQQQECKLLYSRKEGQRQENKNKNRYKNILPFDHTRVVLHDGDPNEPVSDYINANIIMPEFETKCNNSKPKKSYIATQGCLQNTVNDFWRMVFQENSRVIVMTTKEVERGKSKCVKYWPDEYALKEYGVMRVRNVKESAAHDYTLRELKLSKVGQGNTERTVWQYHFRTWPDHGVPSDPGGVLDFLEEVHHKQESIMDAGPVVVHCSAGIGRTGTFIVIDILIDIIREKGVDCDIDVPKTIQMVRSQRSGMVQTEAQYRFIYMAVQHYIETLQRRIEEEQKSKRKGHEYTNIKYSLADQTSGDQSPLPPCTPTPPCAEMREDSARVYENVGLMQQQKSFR

[22] = target: Receptor-type tyrosine-protein phosphatase C, CD45 (Homo sapiens) (UniProt P08575); experiment: Inhibition of CD45 PTP at 10 uM relative to control by fluorescence spectrometry
[23] = Growth inhibition of primary HMVE cells at 1 uM after 72 hrs; type: functional; conditions: Homo sapiens; summary of the method: as §4
MDA-MB-231 [24] = experiment: Induction of apoptosis in retinoid-resistant MDA-MB-231 cells at 2 uM after 96 hrs; type: functional, Homo sapiens

Sequence of Receptor-type tyrosine-protein phosphatase C, CD45 (Homo sapiens) (P08575 whole entry, looked up): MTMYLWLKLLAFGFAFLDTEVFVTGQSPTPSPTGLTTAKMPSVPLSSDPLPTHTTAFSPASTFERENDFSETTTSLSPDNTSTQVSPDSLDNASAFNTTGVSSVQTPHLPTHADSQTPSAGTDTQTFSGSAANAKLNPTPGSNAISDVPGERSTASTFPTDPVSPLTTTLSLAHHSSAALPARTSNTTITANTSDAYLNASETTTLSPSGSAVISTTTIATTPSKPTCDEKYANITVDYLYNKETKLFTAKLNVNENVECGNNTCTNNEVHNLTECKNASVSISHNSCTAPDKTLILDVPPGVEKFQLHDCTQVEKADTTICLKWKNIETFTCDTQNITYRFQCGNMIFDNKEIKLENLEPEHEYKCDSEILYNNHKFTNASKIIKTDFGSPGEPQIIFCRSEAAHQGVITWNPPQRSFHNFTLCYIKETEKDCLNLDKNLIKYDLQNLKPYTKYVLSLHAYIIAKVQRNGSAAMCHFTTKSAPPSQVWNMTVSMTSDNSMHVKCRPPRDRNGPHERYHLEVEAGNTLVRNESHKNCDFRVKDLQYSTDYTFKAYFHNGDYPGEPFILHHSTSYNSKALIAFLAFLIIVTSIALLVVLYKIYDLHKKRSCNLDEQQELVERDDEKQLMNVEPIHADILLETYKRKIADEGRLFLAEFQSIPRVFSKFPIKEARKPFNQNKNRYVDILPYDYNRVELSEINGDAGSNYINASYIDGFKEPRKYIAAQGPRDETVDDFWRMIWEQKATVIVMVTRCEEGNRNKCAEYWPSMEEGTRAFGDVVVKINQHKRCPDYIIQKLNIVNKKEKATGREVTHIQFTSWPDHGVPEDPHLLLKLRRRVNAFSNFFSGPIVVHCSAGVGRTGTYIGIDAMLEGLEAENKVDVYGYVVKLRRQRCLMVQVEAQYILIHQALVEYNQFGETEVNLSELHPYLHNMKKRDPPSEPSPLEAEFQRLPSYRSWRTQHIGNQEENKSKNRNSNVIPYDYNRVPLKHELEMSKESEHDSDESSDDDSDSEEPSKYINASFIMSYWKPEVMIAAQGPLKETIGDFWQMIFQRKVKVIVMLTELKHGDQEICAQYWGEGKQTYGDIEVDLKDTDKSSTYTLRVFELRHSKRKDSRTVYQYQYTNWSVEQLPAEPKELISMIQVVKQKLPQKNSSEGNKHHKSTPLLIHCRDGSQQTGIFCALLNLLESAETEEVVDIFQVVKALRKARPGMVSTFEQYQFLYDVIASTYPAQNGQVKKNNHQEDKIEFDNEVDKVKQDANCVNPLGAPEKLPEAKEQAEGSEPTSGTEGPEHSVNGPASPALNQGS

| Activity [1] | IC50 (MDA-MB-231 [11]) | IC50 (DU-145 [15]) | SMILES | Activity (KG-1 [2]) | Activity (KG-1 [3]) | inhibition at 1 µM [4] | inhibition at 1 µM (MDA-MB-231 [5]) | inhibition at 1 µM (DU-145 [6]) | IC50 [10] | inhibition at 1 µM (KG-1 [14]) | IC50 (KG-1 [18]) | inhibition at 5 µM (KG-1 [19]) | further results |
| --- | --- | --- | --- | --- | --- | --- | --- | --- | --- | --- | --- | --- | --- |
| 87% | 1.8 µM | 0.5 µM | O=C(O)/C=C/c1ccc(-c2ccc(O)c(C34CC5CC(CC(C5)C3)C4)c2)c(Cl)c1 | 30% | 55% | 79% | 32% | 76% | 0.4 µM | 44% | 0.3 µM | 67% | Activity (HMVE [7]): inactive; Activity (HMVE [8]): Dose-dependent effect; Activity (MDA-MB-231 [9]): 43%; Activity (HMVE [12]): inactive; IC50 [13]: 0.3 µM; IC50 [16]: 0.3 µM; Activity [17]: 64%; inhibition at 0.5 µM [20]: 60% |
| 37% | 18 µM | 3.7 µM | O=C1NC(=O)/C(=C/c2ccc(-c3ccc(O)c(C45CC6CC(CC(C6)C4)C5)c3)c(Cl)c2)S1 | 8% | 10% | 17% | 0% | 17% | 3.6 µM | 28% | 14 µM | 41% | IC50 [21]: 2.2 µM; inhibition [22]: 53%; inhibition at 1 µM [23]: 30% |
| – | – | – | O=C(O)c1cccc2c(-c3ccc(O)c(C45CC6CC(CC(C6)C4)C5)c3)cccc12 | – | – | – | – | – | – | – | – | – | Activity (MDA-MB-231 [24]): 4% |
